One block for each molecule: values may come before it.
Legend:
[1] = biological target: USP7 catalytic domain (amino acids 208–560) (Homo sapiens, UniProt Q93009); test: Ub-AMC assay, USP7 catalytic domain; assay type: biochemical; conditions: for inhibition of USP7: catalytic domain, Ub-AMC, concentrations up to 100 μM
Method in brief: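 Human USP7 catalytic domain (residues 208–560) was expressed in E. coli BL21(DE3), purified on Ni-NTA, thrombin-treated, gel-filtered and used at 250 nM. 2 uM Ub-AMC was then added. Fluorescence (ex 345/em 445 nm) was read every minute for 30 min. IC50 came from initial rates plotted against concentration.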

[2] = tested on: USP7; conditions: read-out: IC50, USP7; ref Altun et al., 2011; Ritorto et al., 2014; cited from earlier work
[3] = tested on: USP10; conditions: ref Altun et al., 2011; Ritorto et al., 2014; cited from earlier work
[4] = tested on: USP47; conditions: ref Altun et al., 2011; Ritorto et al., 2014; cited from earlier work
[5] = tested on: panel of purified DUBs; test: Selectivity profiling; assay type: biochemical
[6] = tested on: MCF7 cells; test: HDM2, p53 and p21 protein levels in MCF7 cells; assay type: cell-based; conditions: 16 hours
Method in brief: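 MCF7 cells grown in RPMI with 10% heat-inactivated FBS and penicillin/streptomycin at 37 °C, 5% CO2. Treated with test compound or DMSO for 16 h. Where used, cycloheximide (50 ug/ml) was added at 14 h. Cells were washed in PBS and lysed in modified RIPA buffer with phosphatase and protease inhibitors. Protein was quantified by BCA, then immunoblotted for mdm2, p53, p21, GAPDH and USP7.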

[7] = Solubility in aqueous buffer; assay type: physicochemical
[8] = biological target: full-length USP7 (amino acids 1–1102) (Homo sapiens, UniProt Q93009); test: Ub-AMC assay, full-length USP7; assay type: biochemical; conditions: XL188 vs 1
Method in brief: (§1)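 Full-length USP7 (1–1102), wild type or Q351 mutant, was expressed in E. coli BL21(DE3), purified by Ni-NTA and Superdex 200 and used at 50 nM. 2 uM Ub-AMC was added and fluorescence (345/445 nm) read each minute over 30 min. Initial rates against concentration gave IC50.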

[9] = biological target: full-length USP7Q351S (Homo sapiens, UniProt Q93009, Q351S); test: Ub-AMC assay, full-length USP7Q351S; assay type: biochemical; conditions: dose-response, amino acids 1–1102
Method in brief: as §1

[10] = biological target: native USP7 (Homo sapiens, UniProt Q93009); test: Competitive activity based protein profiling with HA-Ub-Vs in HEK293T lysates; assay type: binding
[11] = Mouse liver microsome stability; assay type: in vitro ADME; conditions: liver microsomes
[12] = tested on: MM.1S cells; test: HDM2, p53 and p21 protein levels in MM.1S cells; assay type: cell-based; conditions: 6 hours
Method in brief: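 MM.1S cells were cultured in RPMI with 10% heat-inactivated FBS and penicillin/streptomycin (37 °C, 5% CO2). They were exposed to test compound or DMSO for 6 h, with or without 50 ug/ml cycloheximide added at 4 h. After a PBS wash, cells were lysed in modified RIPA containing phosphatase and protease inhibitors. Lysates were BCA-normalised and immunoblotted for mdm2, p53, p21, GAPDH and USP7.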

Sequence of USP7 catalytic domain (amino acids 208–560) (Q93009 208-560): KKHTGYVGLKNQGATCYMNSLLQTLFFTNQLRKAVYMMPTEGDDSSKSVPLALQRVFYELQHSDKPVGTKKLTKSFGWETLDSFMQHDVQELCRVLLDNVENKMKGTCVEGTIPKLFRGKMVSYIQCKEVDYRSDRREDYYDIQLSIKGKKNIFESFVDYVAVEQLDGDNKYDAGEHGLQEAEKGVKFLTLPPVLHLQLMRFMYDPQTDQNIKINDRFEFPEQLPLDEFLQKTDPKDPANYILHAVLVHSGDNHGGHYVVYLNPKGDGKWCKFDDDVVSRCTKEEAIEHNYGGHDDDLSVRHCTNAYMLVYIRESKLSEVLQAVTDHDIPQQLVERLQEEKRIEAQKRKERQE
Sequence of native USP7 (Q93009 whole entry): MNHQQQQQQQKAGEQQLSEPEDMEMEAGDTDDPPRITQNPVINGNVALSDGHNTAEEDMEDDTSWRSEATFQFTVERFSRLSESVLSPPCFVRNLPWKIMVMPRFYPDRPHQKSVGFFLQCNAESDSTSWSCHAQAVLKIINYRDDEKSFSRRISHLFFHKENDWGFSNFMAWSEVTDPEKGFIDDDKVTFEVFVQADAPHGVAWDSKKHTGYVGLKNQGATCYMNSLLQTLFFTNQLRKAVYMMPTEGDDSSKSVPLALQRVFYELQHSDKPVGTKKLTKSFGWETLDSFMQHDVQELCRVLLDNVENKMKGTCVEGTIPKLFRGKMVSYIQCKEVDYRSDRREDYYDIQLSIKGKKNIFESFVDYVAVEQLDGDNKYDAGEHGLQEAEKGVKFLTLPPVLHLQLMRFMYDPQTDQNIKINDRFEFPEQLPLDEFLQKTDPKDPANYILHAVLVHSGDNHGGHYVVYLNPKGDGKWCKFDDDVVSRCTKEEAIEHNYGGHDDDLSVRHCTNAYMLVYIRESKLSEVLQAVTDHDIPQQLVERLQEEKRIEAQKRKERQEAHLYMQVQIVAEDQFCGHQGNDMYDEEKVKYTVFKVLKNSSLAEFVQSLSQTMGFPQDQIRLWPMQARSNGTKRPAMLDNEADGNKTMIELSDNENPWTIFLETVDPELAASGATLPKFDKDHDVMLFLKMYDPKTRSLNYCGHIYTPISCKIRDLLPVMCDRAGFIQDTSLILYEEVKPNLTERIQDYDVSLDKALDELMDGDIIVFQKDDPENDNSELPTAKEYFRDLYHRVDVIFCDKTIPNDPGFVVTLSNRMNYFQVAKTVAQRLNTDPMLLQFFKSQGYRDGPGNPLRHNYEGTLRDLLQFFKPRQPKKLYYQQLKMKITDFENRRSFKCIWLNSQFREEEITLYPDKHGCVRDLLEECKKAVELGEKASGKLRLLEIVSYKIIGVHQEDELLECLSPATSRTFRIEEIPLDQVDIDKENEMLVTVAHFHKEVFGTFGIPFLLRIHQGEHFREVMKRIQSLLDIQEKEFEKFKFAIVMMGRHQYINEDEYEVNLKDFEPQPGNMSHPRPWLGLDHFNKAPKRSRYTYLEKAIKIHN
Sequence of full-length USP7 (amino acids 1–1102) (Q93009 whole entry, the tested form may be a part): as the sequence (Q93009 whole entry) above
Sequence of full-length USP7Q351S (Q93009 whole entry Q351S, the tested form may be a part): as the sequence (Q93009 whole entry) above, with Q351S counted along it

inhibition of USP7 [1]: abrogated USP7 activity
SMILES: O=C(CCc1ccccc1)N1CCC(O)(Cn2cnc3cc(Cl)ccc3c2=O)C1 (stereo not drawn) [Compound 5, 7-chloro-3-((3-hydroxy-1-(3-phenylpropanoyl)pyrrolidin-3-yl)methyl)quinazolin-4(3H)-one]

IC50 [1]: > 100 µM
SMILES: O=C(Cc1ccccc1)N1CCC(O)(Cn2cnc3cc(Cl)ccc3c2=O)CC1 [Compound 7, 7-chloro-3-((4-hydroxy-1-(2-phenylacetyl)piperidin-4-yl)methyl)quinazolin-4(3H)-one]

IC50 [1]: > 100 µM
SMILES: CC(=O)N1CCC(O)(Cn2cnc3cc(Cl)ccc3c2=O)CC1 [Compound 6, 3-((1-acetyl-4-hydroxypiperidin-4-yl)methyl)-7-chloroquinazolin-4(3H)-one]

fold improvement of biochemical potency ([1]; relative to 1): approximately 10 fold
SMILES: CC(CC(=O)N1CCC(O)(Cn2cnc3cc(Cl)ccc3c2=O)CC1)c1ccccc1 (stereo not drawn) [Compound 8, 7-chloro-3-((4-hydroxy-1-(3-phenylbutanoyl)piperidin-4-yl)methyl)quinazolin-4(3H)-one]

SMILES: CC(=O)c1cc([N+](=O)[O-])c(Sc2ccc(F)cc2F)s1 [Compound P22077]
inhibition of USP10 compared with USP7 [3]: equipotent
inhibition of USP47 compared with USP7 [4]: equipotent

inhibition of USP7 [1]: little inhibition
SMILES: O=C(CCc1ccccc1)N1CCC(Cn2cnc3cc(Cl)ccc3c2=O)CC1 [Compound 2, 7-chloro-3-((1-(3-phenylpropanoyl)piperidin-4-yl)methyl)quinazolin-4(3H)-one]

SMILES: C[C@@H](CC(=O)N1CCC(O)(Cn2cnc3cc(NC(=O)CCN4CCN(C)CC4)ccc3c2=O)CC1)c1ccccc1 [XL203C, (S)-N-(3-((4-hydroxy-1-(3-phenylbutanoyl)piperidin-4-yl)methyl)-4-oxo-3,4-dihydroquinazolin-7-yl)-3-(4-methylpiperazin-1-yl)propanamide]
inhibition of other DUBs ([5]; Figure S1G, Table S1, concentration not given): no significant inhibition
levels of p53 and p21 [6]: no observable change

fold more potent than the (S)-stereoisomer (10) ([1]; (R)- vs (S)-stereoisomer): approximately 100 fold
solubility in aqueous buffer [7]: poor
SMILES: C[C@H](CC(=O)N1CCC(O)(Cn2cnc3cc(Cl)ccc3c2=O)CC1)c1ccccc1 [Compound 9, (R)-7-chloro-3-((4-hydroxy-1-(3-phenylbutanoyl)piperidin-4-yl)methyl)quinazolin-4(3H)-one]

inhibition of USP7 [1]: abrogated USP7 activity
SMILES: O=c1c2ccc(Cl)cc2ncn1CC1(O)CCN(CCCc2ccccc2)CC1 [Compound 4, 7-chloro-3-((4-hydroxy-1-(3-phenylpropyl)piperidin-4-yl)methyl)quinazolin-4(3H)-one]

IC50 [1]: 0.193 µM
fold improvement in biochemical inhibition of USP7 compared to 1 [8]: 100 fold
inhibition of full-length USP7Q351S [9]: resistant
IC50 [10]: ~0.9 µM
half-life [11]: 31 min
SMILES: C[C@H](CC(=O)N1CCC(O)(Cn2cnc3cc(NC(=O)CCN4CCN(C)CC4)ccc3c2=O)CC1)c1ccccc1 [XL188, (R)-N-(3-((4-hydroxy-1-(3-phenylbutanoyl)piperidin-4-yl)methyl)-4-oxo-3,4-dihydroquinazolin-7-yl)-3-(4-methylpiperazin-1-yl)propanamide]
inhibition of DUBs other than USP7, panel of 41 purified DUBs ([5]; 10 μM compound, Ub-Rho as substrate): little to no inhibition
levels of p53 and p21 [6]: increased
HDM2 level ([6]; cycloheximide for the last 2 hours): Degradation of HDM2
HDM2 level [12]: loss of HDM2
levels of p21 and p53 [12]: increase

inhibition of USP7 [1]: little inhibition
SMILES: N#CC1(Cn2cnc3cc(Cl)ccc3c2=O)CCN(C(=O)CCc2ccccc2)CC1 [Compound 3, 4-((7-chloro-4-oxoquinazolin-3(4H)-yl)methyl)-1-(3-phenylpropanoyl)piperidine-4-carbonitrile]

Reference: paper PMC5749250 (Cell chemical biology, 2017)
